In ChEMBL document CHEMBL1123039, “N-substituted imidazolines and ethylenediamines and their action on alpha- and beta-adrenergic receptors” (1985):

Legend:
Rattus norvegicus [1] = test: Tested for alpha1 adrenoceptor-Mediated Pressor Response in Pithed Rats; Dose ratio subsequent administration of antagonist (Prazosin) intravenously at a dose of 0.1 mg/kg; assay type: functional; details: route intravenous
Summary of the method: (§1)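 Pithed rats; drugs given iv through the cannulated right femoral vein at 1 mL/kg after at least 30 min equilibration. Pressor responses to the agonist were recorded as rises in diastolic blood pressure (mmHg), with and without pretreatment with prazosin (0.1 mg/kg, iv; α1-selective) or yohimbine (1 mg/kg, iv; α2-selective). Shift of the agonist dose-response was expressed as a dose ratio (mean ± SEM).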

Rattus norvegicus [2] = test: Tested for alpha-2 adrenoceptor-Mediated Pressor Response in Pithed Rats; Dose ratio by subsequent administration of antagonist (yohimbine) intravenously at a dose of 1 mg/kg; assay type: functional; details: route intravenous; summary of the method: as §1
Rattus norvegicus [3] = test: The dose required to increase diastolic blood pressure by 50 mmHg in pithed rats after intravenous administration; assay type: functional; details: Artery
Summary of the method: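 Pithed rat preparation with the right femoral vein cannulated for iv dosing (1 mL/kg). At least 30 min equilibration preceded drugs. Pressor effect was read as the increase in diastolic blood pressure (mmHg), and heart rate was recorded by a pulse-triggered cardiotachometer. Values are mean ± SEM.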

[4] = system: Adrenergic receptor alpha (Rattus norvegicus); test: The selectivity was evaluated against alpha 1 and alpha 2 adrenoceptors
Rattus norvegicus [5] = test: Tested for alpha-1 adrenoceptor-Mediated Pressor response in Pithed Rats; Dose ratio subsequent administration of antagonist (Prazosin) intravenously at a dose of 0.1 mg/kg; assay type: functional; details: route intravenous
Summary of the method: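 Pithed rats; drugs given iv via the right femoral vein at 1 mL/kg after at least 30 min equilibration. The pressor response is the rise in diastolic blood pressure (mmHg). Agonist pressor responses were measured after α1-selective blockade with prazosin (0.1 mg/kg, iv), and the dose ratio for the pressor response was derived. Values are mean ± SEM.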

Row | SMILES | Selectivity [4] | Dose ratio (Rattus norvegicus [1]) | Dose ratio (Rattus norvegicus [2]) | ED50 (Rattus norvegicus [3]) [mg/kg] | Dose ratio (Rattus norvegicus [5])
1 | Cl.Oc1ccc(CCN2C=NCC2)cc1O | 0.7 | 1.3 | 2.1 | 0.024 | 
2 | Br.Br.CCN1CCc2nc(N)oc2CC1 |  |  |  | 0.026 | 
3 | Oc1ccc(CC2=NCCN2)cc1O | 2 |  | 0.4 | 0.00035 | 0.8
4 | c1ccc(C2CC2)c(OCC2=NCCN2)c1 [CIRAZOLINE] |  |  |  | 0.0006 | 

Further lines, with some results ahead:

Row | Selectivity [4] | SMILES | Dose ratio (Rattus norvegicus [1]) | Dose ratio (Rattus norvegicus [2]) | ED50 (Rattus norvegicus [3]) [mg/kg] | Dose ratio (Rattus norvegicus [5])
5 | 2.2 | Cl.Oc1ccc(CN2C=NCC2)cc1O | 5.3 | 2.4 | 0.035 | 
6 | 0.3 | Cl.Cl.NCCNCCc1ccc(O)c(O)c1 | 1.7 | 5.7 | 0.028 | 
7 | 1.3 | Cl.Cl.NCCNCc1ccc(O)c(O)c1 | 5.5 | 4.4 | 0.305 | 
